Reference: ChEMBL document CHEMBL2010740, “Synthesis and evaluation of 2-amido-3-carboxamide thiophene CB₂ receptor agonists for pain management” (Bioorg Med Chem Lett, 2012)
Activity calls are given as the source filed them.

How the values were obtained:
Rattus norvegicus [1] = test: Analgesic activity in rat incision model of post-operative pain assessed as reduction in paw withdrawal latency at 3 umol/kg, ip administered 90 mins post-surgical incision measured after 30 mins; type: functional; parameters: scale not given: the % may be the effect or the level left
Rattus norvegicus [2] = test: Analgesic activity in ip dosed rat chronic constriction injury model of neuropathic pain assessed as reduction in mechanical allodynia administered 2 weeks post-surgery measured after 30 mins; type: functional, organism-based
Rattus norvegicus [3] = test: Analgesic activity in rat complete Freund's adjuvant model of chronic inflammatory pain assessed as reduction in thermal hyperalgesia at 10 umol/kg, ip co-administered with CB2 antagonist SR144528; type: functional; parameters: scale not given: the % may be the effect or the level left
Summary of the method: (§1)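 Rat CFA inflammatory pain model. Read-out was thermal hyperalgesia in the CFA-injected right paw, with the left paw as control. Test compound and the CB₂ antagonist SR-144528 (10 µmol/kg ip) were given alone and combined, with vehicle controls.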

[4] = Half life in rat at 10 umol/kg, ip; type: ADME, organism-based; conditions: in vivo
Cannabinoid receptor 2 [5] = target: T1, Cannabinoid receptor 2 (Homo sapiens, UniProt P34972); test: Agonist activity at human recombinant CB2 receptor expressed in HEK293 cells co-expressing chimeric Gaq/o protein by FLIPR assay; type: functional, cell-based
Summary of the method: (§2)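 FLIPR functional assay in HEK 293 cells stably co-expressing chimeric Gαq/o protein and the CB receptor. Net peak evoked response was compared with the peak response to CP-55,940.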

Cannabinoid receptor 2 [6] = target: T2, Cannabinoid receptor 2 (Rattus norvegicus, UniProt Q9QZN9); test: Agonist activity at rat recombinant CB2 receptor expressed in HEK293 cells co-expressing chimeric Gaq/o protein by FLIPR assay by FLIPR assay; type: functional, cell-based; summary of the method: as §2
T2 sequence (Q9QZN9 whole entry): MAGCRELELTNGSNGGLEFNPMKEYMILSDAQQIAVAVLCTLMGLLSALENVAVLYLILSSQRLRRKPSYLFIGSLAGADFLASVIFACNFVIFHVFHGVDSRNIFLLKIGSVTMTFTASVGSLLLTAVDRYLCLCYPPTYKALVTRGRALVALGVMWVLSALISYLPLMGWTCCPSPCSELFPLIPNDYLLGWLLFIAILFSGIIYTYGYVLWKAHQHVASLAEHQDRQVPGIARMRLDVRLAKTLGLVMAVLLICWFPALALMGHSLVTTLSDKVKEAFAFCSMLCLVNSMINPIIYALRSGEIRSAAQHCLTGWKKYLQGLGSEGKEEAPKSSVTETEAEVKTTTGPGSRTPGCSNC

[7] = Metabolic stability in human microsomes assessed as compound remaining after 30 mins; type: ADME, Microsome; conditions: read-out: Stability
Summary of the method: (§3)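 Metabolic stability: compound incubated with human or rat liver microsomes. Percent parent remaining was measured after 30 min.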

[8] = Plasma clearance in rat at 3 umol/kg, iv; type: ADME, organism-based
Rattus norvegicus [9] = test: Neurotoxicity in rat assessed as decrease in spontaneous locomotory activity at 10 umol/kg, ip after 30 mins; type: toxicity, organism-based; parameters: scale not given: the % may be the effect or the level left; conditions: in vivo, 0.5 h
Summary of the method: (§4)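 Spontaneous horizontal locomotor activity in rats. Compound was given intraperitoneally 30 min before testing.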

Rattus norvegicus [10] = test: Neurotoxicity in rat assessed as decrease in spontaneous locomotory activity at 30 umol/kg, ip after 30 mins; type: toxicity, organism-based; parameters: scale not given: the % may be the effect or the level left; conditions: in vivo, 0.5 h; summary of the method: as §4
[11] = Tmax in rat at 10 umol/kg, po; type: ADME, organism-based; conditions: in vivo
[12] = Tmax in rat at 10 umol/kg, ip; type: ADME, organism-based; conditions: in vivo
Rattus norvegicus [13] = test: Neurotoxicity in ip dosed rat assessed as decrease in spontaneous locomotory activity after 30 mins; type: toxicity, organism-based; conditions: in vivo, 0.5 h; summary of the method: as §4
Rattus norvegicus [14] = test: Analgesic activity in rat complete Freund's adjuvant model of chronic inflammatory pain assessed as reduction in thermal hyperalgesia at 3 umol/kg, ip administered 48 hrs after CFA-challenge measured after 60 mins; type: functional, organism-based
Rattus norvegicus [15] = test: Analgesic activity in rat complete Freund's adjuvant model of chronic inflammatory pain assessed as reduction in thermal hyperalgesia at 10 umol/kg, ip; type: functional; parameters: scale not given: the % may be the effect or the level left; summary of the method: as §1
[16] = Cmax in rat at 10 umol/kg, po; type: ADME, organism-based; parameters: dose 10 umol/kg, route oral; conditions: in vivo
Cannabinoid receptor 1 [17] = target: T3, Cannabinoid receptor 1 (Homo sapiens, UniProt P21554); test: Agonist activity at human recombinant CB1 receptor expressed in HEK293 cells assessed as inhibition of forskolin-induced cAMP production after 20 mins by ELISA; type: functional, cell-based
Summary of the method: (§5)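 cAMP assay in HEK 293 cells stably expressing the relevant CB receptor, with a fixed concentration of forskolin. cAMP was quantified by ELISA. Activation is given as percent of the CP-55,940 control response.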

Rattus norvegicus [18] = test: Analgesic activity in rat complete Freund's adjuvant model of chronic inflammatory pain assessed as latency in paw withdrawal at 30 umol/kg, po administered 48 hrs after CFA-challenge measured after 60 mins; type: functional
Rattus norvegicus [19] = test: Analgesic activity in rat spinal nerve ligation model of neuropathic pain assessed as […] at 10 umol/kg, ip administered 2 weeks post-surgery measured after 30 mins; type: functional; parameters: scale not given: the % may be the effect or the level left
Summary of the method: (§6)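 Rat spinal nerve ligation (Chung) neuropathic pain model. Dosing was intraperitoneal, two weeks after surgery and 30 min before testing. Read-out was mechanical allodynia (paw withdrawal threshold), given as a dose–response.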

[20] = Oral bioavailability in rat at 10 umol/kg, ip; type: ADME, organism-based; conditions: in vivo, intraperitoneal
[21] = Metabolic stability in rat microsomes assessed as compound remaining after 30 mins; type: ADME, Microsome; conditions: read-out: Stability; summary of the method: as §3
Rattus norvegicus [22] = test: Analgesic activity in ip dosed rat spinal nerve ligation model of neuropathic pain assessed as […] administered 2 weeks post-surgery measured after 30 mins; type: functional, organism-based; summary of the method: as §6
Cannabinoid receptor 2 [23] = target: T1, Cannabinoid receptor 2; test: Agonist activity at human recombinant CB2 receptor expressed in HEK293 cells assessed as inhibition of forskolin-induced cAMP production after 20 mins by ELISA; type: functional, cell-based; summary of the method: as §5
[24] = target: T4, Cannabinoid receptor 2 (Rattus norvegicus) (UniProt Q9QZN9); test: Agonist activity at rat recombinant CB2 receptor expressed in HEK293 cells assessed as inhibition of forskolin-induced cAMP production after 20 mins by ELISA relative to CP55940; type: functional, cell-based; summary of the method: as §5
T4 sequence (whole entry): T2 sequence (Q9QZN9 whole entry)

[25] = AUC in rat at 3 umol/kg, iv; type: ADME, organism-based; conditions: plasma
[26] = Plasma protein binding in human; type: ADME, cell-free; conditions: read-out: PPB (converted)
[27] = target: T4, Cannabinoid receptor 2 (Rattus norvegicus); test: Agonist activity at rat recombinant CB2 receptor expressed in HEK293 cells co-expressing chimeric Gaq/o protein by FLIPR assay by FLIPR assay relative to CP55940; type: functional, cell-based; summary of the method: as §2
Cannabinoid receptor 1 [28] = target: Cannabinoid receptor 1 (Rattus norvegicus, UniProt P20272); test: Agonist activity at rat recombinant CB1 receptor expressed in HEK293 cells assessed as inhibition of forskolin-induced cAMP production after 20 mins by ELISA; type: functional, cell-based; summary of the method: as §5
Rattus norvegicus [29] = test: Analgesic activity in po dosed rat complete Freund's adjuvant model of chronic inflammatory pain assessed as latency in paw withdrawal administered 48 hrs after CFA-challenge measured after 60 mins; type: functional, organism-based
Cannabinoid receptor 1 [30] = target: T3, Cannabinoid receptor 1; test: Displacement of [3H]CP-55940 from human recombinant CB1 receptor expressed in CHO cells after 90 mins; type: cell-based
Summary of the method: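 Competitive binding: [³H]CP-55,940 displaced from membranes of HEK 293 cells stably transfected with human or rat CB₂, or CHO cells stably transfected with human or rat CB₁. Reported as pKi. Determinations >2 (duplicate of duplicate).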

Rattus norvegicus [31] = test: Analgesic activity in rat complete Freund's adjuvant model of chronic inflammatory pain assessed as latency in paw withdrawal at 100 umol/kg, po administered 48 hrs after CFA-challenge measured after 60 mins; type: functional
[32] = Volume of distribution during terminal phase in rat at 3 umol/kg, iv; type: ADME, organism-based; conditions: in vivo, read-out: Vbeta
[33] = Oral bioavailability in rat at 10 umol/kg; type: ADME, organism-based; conditions: in vivo

T1 sequence (P34972 whole entry): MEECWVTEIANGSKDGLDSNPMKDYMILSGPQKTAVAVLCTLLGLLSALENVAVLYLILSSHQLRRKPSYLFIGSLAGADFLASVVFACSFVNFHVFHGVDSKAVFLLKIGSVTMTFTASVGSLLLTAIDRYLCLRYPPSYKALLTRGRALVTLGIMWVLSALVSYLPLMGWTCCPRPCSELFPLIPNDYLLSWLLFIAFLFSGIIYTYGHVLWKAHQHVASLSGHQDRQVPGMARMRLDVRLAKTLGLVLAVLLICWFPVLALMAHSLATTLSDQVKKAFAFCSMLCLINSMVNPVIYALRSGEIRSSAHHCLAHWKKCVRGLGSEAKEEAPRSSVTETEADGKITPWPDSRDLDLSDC
T3 sequence (P21554 whole entry): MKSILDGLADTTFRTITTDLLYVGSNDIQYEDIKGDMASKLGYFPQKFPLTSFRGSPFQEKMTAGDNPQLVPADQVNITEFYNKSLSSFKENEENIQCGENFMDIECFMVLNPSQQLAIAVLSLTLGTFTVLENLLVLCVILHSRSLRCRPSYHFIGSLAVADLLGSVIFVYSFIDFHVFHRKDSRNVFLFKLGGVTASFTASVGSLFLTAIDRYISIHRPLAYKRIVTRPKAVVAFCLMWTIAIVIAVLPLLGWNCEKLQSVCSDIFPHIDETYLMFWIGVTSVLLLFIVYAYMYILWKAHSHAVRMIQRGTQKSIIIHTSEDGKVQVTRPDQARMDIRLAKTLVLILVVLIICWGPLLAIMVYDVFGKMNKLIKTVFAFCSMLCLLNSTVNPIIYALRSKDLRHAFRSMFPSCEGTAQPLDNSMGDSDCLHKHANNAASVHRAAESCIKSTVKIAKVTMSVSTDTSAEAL
Cannabinoid receptor 1 (Rattus norvegicus, UniProt P20272), sequence (P20272 whole entry): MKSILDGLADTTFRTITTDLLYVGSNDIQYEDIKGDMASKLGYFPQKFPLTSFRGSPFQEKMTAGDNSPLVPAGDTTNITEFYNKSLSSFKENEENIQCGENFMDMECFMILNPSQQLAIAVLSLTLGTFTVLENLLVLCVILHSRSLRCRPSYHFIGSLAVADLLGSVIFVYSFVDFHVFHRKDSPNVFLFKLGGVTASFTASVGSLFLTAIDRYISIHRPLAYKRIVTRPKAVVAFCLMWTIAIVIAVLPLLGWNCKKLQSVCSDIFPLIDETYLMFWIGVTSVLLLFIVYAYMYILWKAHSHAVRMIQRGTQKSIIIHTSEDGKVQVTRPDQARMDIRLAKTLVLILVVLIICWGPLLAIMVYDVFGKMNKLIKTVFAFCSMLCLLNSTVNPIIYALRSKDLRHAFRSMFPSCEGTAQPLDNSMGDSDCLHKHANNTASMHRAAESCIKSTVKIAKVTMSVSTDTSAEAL

For CCCNC(=O)c1c(NC(=O)C23CC4CC(CC2C4)C3)sc2c1CCOC2, the Activity (Rattus norvegicus [1]) was 21%, the Activity (Rattus norvegicus [2]) was “Dose-dependent effect” and the Activity (Rattus norvegicus [3]) was 24%. It also gave a half-life [4] of 6.7 h, an IC50 (Cannabinoid receptor 2 [5]) of 70.8 nM and an IC50 (Cannabinoid receptor 2 [6]) of 1550 nM. For the same compound, the remaining at 0.5 h [7] was 9%, the clearance [8] was 63.3 mL/min/kg and the Activity (Rattus norvegicus [9]) was 18%. The Activity (Rattus norvegicus [10]) was 50%, the Tmax [11] was 1.2 h and the Tmax [12] was 0.6 h. For the same compound, the Activity (Rattus norvegicus [13]) was “Dose-dependent effect”, the Activity (Rattus norvegicus [14]) was “Active” and the Activity (Rattus norvegicus [15]) was 91%. The Cmax [16] was 39 ng/mL, the IC50 (Cannabinoid receptor 1 [17]) was 3470 nM and the Activity (Rattus norvegicus [18]) was 24%. For the same compound, the Activity (Rattus norvegicus [19]) was 29%, the bioavailability [20] was 96% and the remaining at 0.5 h [21] was 5%. For the same compound, the Activity (Rattus norvegicus [22]) was “Dose-dependent effect”, the IC50 (Cannabinoid receptor 2 [23]) was 1.95 nM and the Imax [24] was 72%. It also gave an AUC [25] of 320 ng·h/mL, a fraction unbound [26] of 0.02 and an Imax [27] of 79%. For the same compound, the IC50 (Cannabinoid receptor 1 [28]) was 1410 nM, the Activity (Rattus norvegicus [29]) was “Dose-dependent effect” and the Ki (Cannabinoid receptor 1 [30]) was 1550 nM. For the same compound, the Activity (Rattus norvegicus [31]) was 58%, the Vd [32] was 8.7 L/kg and the bioavailability [33] was 11%.
